# Experimental data from ChEMBL document CHEMBL5120830, “New aldo-keto reductase 1C3 (AKR1C3) inhibitors based on the hydroxytriazole scaffold” (Eur J Med Chem, 2022).
# Active and inactive are the calls of the source. The rule behind the calls is not given here.
# Experiments:
# [1] = target: T1, Aldo-keto reductase family 1 member C2 (Homo sapiens) (UniProt P52895); assay: Inhibition of recombinant human AKR1C2 transfected in Escherichia coli BL21 (DE) assessed as reduction in NADPH production at 100 uM using S-tetralol as substrate by fluorescence based analysis relative to control
# T1 sequence (whole entry): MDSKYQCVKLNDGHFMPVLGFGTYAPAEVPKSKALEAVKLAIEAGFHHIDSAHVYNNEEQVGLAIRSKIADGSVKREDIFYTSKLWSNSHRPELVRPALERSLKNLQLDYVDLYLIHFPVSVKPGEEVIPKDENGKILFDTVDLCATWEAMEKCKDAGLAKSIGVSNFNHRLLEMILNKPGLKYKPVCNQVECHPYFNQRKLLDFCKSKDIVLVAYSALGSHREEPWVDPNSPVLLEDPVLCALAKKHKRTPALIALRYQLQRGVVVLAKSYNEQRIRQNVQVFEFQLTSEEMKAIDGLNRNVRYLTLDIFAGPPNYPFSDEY
# How it was run: (§1)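 GST-tagged human AKR1C2 or AKR1C3 made in bacteria (IPTG 0.5 mM, 2 h), purified on glutathione sepharose and thrombin-cleaved. Assay in 100 mM phosphate pH 7 with 200 μM NADP+ and 10% EtOH at 37 °C. S-tetralol was 15 μM for AKR1C2 and 160 μM for AKR1C3. NADPH fluorescence read at 340/460 nm. Inhibition from initial velocities versus solvent controls; ≥3 experiments in triplicate.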
# [2] = Solubility of the compound in PBS at pH 7.4 incubated for 24 hrs by UHPLC analysis; assay type: physicochemical
# How it was run: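 About 1 mg of solid was shaken in 1 mL of 50 mM PBS pH 7.4 at 25 °C for 24 h, then filtered (0.45 μm). The filtrate was run on C18 UHPLC with a water/methanol gradient in 0.1% TFA, read at 254 and 230 nm. Concentration came from external calibration over 1-200 μM; detection limit 1 μM.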
# [3] = Lipophilicity, logD of the compound in n-octanol and phosphate buffer at pH 7.4 incubated for 4 hrs by UV-Vis spectrophotometer based shake flask method; assay type: physicochemical
# How it was run: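 Shake-flask logD between n-octanol and 50 mM PBS pH 7.4 (ionic strength 0.15 M, KCl). The phases were pre-saturated for 4 h, then shaken ~20 min with compound and centrifuged. Aqueous concentration was read by UV at λmax against calibration curves. Each value averages at least six measurements.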
# [4] = target: T2, Aldo-keto reductase family 1 member C3 (Homo sapiens, UniProt P42330); assay: Inhibition of recombinant human AKR1C3 transfected in Escherichia coli BL21 (DE) assessed as reduction in NADPH production using S-tetralol as substrate by fluorescence based analysis; how it was run: as §1
# T2 sequence (P42330 whole entry): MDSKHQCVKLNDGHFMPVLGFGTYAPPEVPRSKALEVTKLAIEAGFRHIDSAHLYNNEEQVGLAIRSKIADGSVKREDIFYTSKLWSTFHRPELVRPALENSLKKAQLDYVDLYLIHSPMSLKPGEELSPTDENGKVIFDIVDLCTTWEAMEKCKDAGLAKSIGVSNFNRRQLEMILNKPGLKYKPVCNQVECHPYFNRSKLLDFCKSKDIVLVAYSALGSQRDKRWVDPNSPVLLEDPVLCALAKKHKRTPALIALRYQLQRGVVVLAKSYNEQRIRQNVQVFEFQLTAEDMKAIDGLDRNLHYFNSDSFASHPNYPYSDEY
# CWR22R [5] = assay: Antiproliferative activity against human 22Rv1 cells expressing AKR1C3 assessed as inhibition of cell growth incubated for 72 hrs by SRB assay; assay type: functional, cell-based; settings: 22Rv1, 72 h
# How it was run: (§2)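 22RV1 cells in RPMI with 10% FCS, 37 °C, 5% CO2. Seeded at 10,000/well in medium with 10% charcoal-stripped serum and left 24 h. Inhibitor dilutions in DMSO added in triplicate for 72 h; DMSO controls at most 1% v/v. Growth read by sulforhodamine B colorimetric assay. IC50 from the mean of three separate experiments.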
# CWR22R [6] = assay: Inhibition of prostate specific antigen expression in human 22Rv1 cells expressing AKR1C3 at 5 to 50 uM incubated for 72 hrs by Western blot analysis; assay type: functional, cell-based; settings: dose 5-50 µM
# How it was run: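 22RV1 cells seeded at 300,000/well in charcoal-stripped serum medium for 24 h, then treated 72 h at 5 or 50 μM in DMSO (≤0.5% v/v). RIPA lysates of 30 μg protein blotted with anti-PSA (1:500, overnight 4 °C) and HRP secondary. β-actin was the loading control. Densitometric PSA/β-actin as fold change; duplicate.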
# CWR22R [7] = assay: Antiproliferative activity against human 22Rv1 cells expressing AKR1C3 assessed as reduction in cell viability at 40 to 60 uM incubated for 72 hrs in presence of abiraterone by SRB assay relative to either drug alone; assay type: functional; settings: dose 40-60 µM
# How it was run: (§3)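 Co-treatment in 22RV1 cells seeded in charcoal-stripped serum medium. Test compound at 40 or 60 μM was given for 72 h with 10 μM abiraterone or 30 μM enzalutamide, or with no drug. Growth was read by SRB assay and expressed as % T/C (mean OD treated / mean OD control × 100).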
# CWR22R [8] = assay: Antiproliferative activity against human 22Rv1 cells expressing AKR1C3 assessed as reduction in cell viability at 40 to 60 uM incubated for 72 hrs in presence of , enzalutamide by SRB assay relative to either drug alone; assay type: functional; settings: dose 40-60 µM; how it was run: as §3
# CWR22R [9] = assay: Antiproliferative activity against human 22Rv1 cells expressing AKR1C3 assessed as reduction in cell viability at 100 uM incubated for 72 hrs by SRB assay relative to control; assay type: functional; how it was run: as §2
# [10] = Inhibition of androstenedione induced testosterone production in human 22Rv1 cells expressing AKR1C3 assessed as reduction in testosterone level to 0.5 uM pretreated for 1 hr followed by androstenedione addition and measured after 24 hrs by ELISA relative to control; assay type: functional, CWR22R; settings: time 25 hrs
# How it was run: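 22RV1 cells seeded at 30,000/well in medium with 10% charcoal-stripped serum and left 24 h. Inhibitor added 1 h before 30 nM androstenedione, then 24 h more. Supernatant (1:2) assayed for testosterone by ELISA read at 405 nm against a standard curve. Mean of three experiments, each in triplicate.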
# [11] = target: T3, Aldo-keto reductase family 1 member C2 (Homo sapiens, UniProt P52895); assay: Inhibition of recombinant human AKR1C2 transfected in Escherichia coli BL21 assessed as reduction in NADP+-dependent S-tetralol oxidation incubated for 20 mins by absorbance based analysis
# T3 sequence (P52895 whole entry): T1 sequence (whole entry)
# [12] = Ionization constant, pKa of the compound by potentiometric titration method; assay type: physicochemical
# How it was run: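 pKa was measured by potentiometric titration on a Sirius T3 in MDM cosolvent (20% acetonitrile, 20% dioxane, 20% methanol), with added percentages varied.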
# [13] = target: T1, Aldo-keto reductase family 1 member C2 (Homo sapiens); assay: Inhibition of recombinant human AKR1C2 transfected in Escherichia coli BL21 (DE) assessed as reduction in NADPH production at 50 uM using S-tetralol as substrate by fluorescence based analysis relative to control; how it was run: as §1
# [14] = target: T1, Aldo-keto reductase family 1 member C2 (Homo sapiens); assay: Inhibition of recombinant human AKR1C2 transfected in Escherichia coli BL21 (DE) assessed as reduction in NADPH production at 20 uM using S-tetralol as substrate by fluorescence based analysis relative to control; how it was run: as §1
SMILES,inhibition [1] [%],solubility at 24 h [2] [µM],logD at 4 h [3],IC50 [4] [µM],IC50 (CWR22R [5]) [µM],inhibition (CWR22R [6]),Activity (CWR22R [7]) [%],Activity (CWR22R [8]) [%],Activity (CWR22R [9]) [%],inhibition at 0.5 µM [10] [%],IC50 [11] [µM],pKa [12],inhibition [13] [%],inhibition [14] [%]
COc1ccc(Cn2nnc(O)c2C(=O)Nc2cccc(C(F)(F)F)c2)cc1,59.9,21.2,1.1,–,–,–,–,–,–,–,–,–,–,–
COc1ccc(Cn2nnc(O)c2C(=O)Nc2cccc(Oc3ccccc3)c2)cc1,72.8,< 1,–,0.11,65,Active,>20,50,–,–,–,–,–,–
COc1ccc(Cn2nnc(O)c2C(=O)Nc2ccc3c(c2)ncn3-c2ccccc2)cc1,–,1.25,2.19,1.63,> 100,–,–,–,36.88,–,–,–,–,–
COc1ccc(Cn2nnc(O)c2C(=O)Nc2cccc(-c3ccccc3)c2)cc1,30.5,< 1,2.3,0.069,52.1,Active,>20,30,–,20,–,–,–,–
COc1ccc2[nH]c(C(=O)N3CCC(CC(C)(C)O)CC3)cc2c1 [ASP-9521],–,–,–,–,–,–,–,–,–,–,> 20,–,–,–
COc1ccc(Cc2onc(O)c2C(=O)Nc2cccc(-c3ccccc3)c2)cc1,7.32,10.8,2.16,0.19,54.8,–,–,–,–,–,–,4.5,–,–
COc1ccc(Cn2nnc(O)c2C(=O)Nc2cccc(-c3cccc(OC)c3)c2)cc1,45.3,< 1,2.5,0.26,59,–,–,–,–,–,–,–,–,–
COc1ccc(Cn2nnc(O)c2C(=O)Nc2ccc(Oc3ccccc3)cc2)cc1,57.8,< 1,–,0.27,58.2,–,–,–,–,–,–,–,–,–
COc1ccc(Cn2nnc(O)c2C(=O)Nc2cccc(-c3ccc(O)cc3)c2)cc1,37.9,2.05,2.19,0.31,67.5,–,–,–,–,–,–,–,–,–
COc1ccc(Cn2nnc(O)c2C(=O)Nc2cccc(-c3cccc(O)c3)c2)cc1,38.5,40.3,2.25,0.21,75.7,–,–,–,–,–,–,4.9,–,–
COc1ccc(Cn2nnc(O)c2C(=O)Nc2cc(C(F)(F)F)cc(C(F)(F)F)c2)cc1,33.6,6.91,2.47,0.4,33.8,–,–,–,–,–,–,–,–,–
COc1ccc(Cn2nnc(O)c2C(=O)Nc2cccc(-c3ccc(OC)cc3)c2)cc1,–,< 1,2.59,0.22,50.1,–,–,–,–,–,–,–,31.6,–
COc1ccc(Cn2nnc(O)c2C(=O)Nc2ccc(-c3ccccc3)cc2)cc1,–,< 1,2.19,0.47,57.9,–,–,–,–,–,–,–,–,30
